Columns and labels:
βD380A/βD386A [1] = experiment: Growth yield in limiting glucose; type: cell-based, E. coli; details: 3–5 mM glucose, wild type in absence of peptides = 100%, means of four to six experiments
How it was run: (§1)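 Measures oxidative plus substrate-level phosphorylation as growth on limiting glucose (3–5 mM). The host is E. coli DK8 carrying plasmid pBWU13.4, which encodes all ATP synthase genes, or site-directed βD380/βD386 mutants built on a βY331W background; mutations were confirmed by sequencing. Cultures were grown with or without each of two C-amidated test peptides (>95% HPLC purity, dissolved in deionized water). pUC118/DK8 served as the null strain.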

βD386R [2] = experiment: Growth yield in limiting glucose; type: cell-based, E. coli; details: 3–5 mM glucose, wild type in absence of peptides = 100%, means of four to six experiments
How it was run: as §1

Wild-type (pBWU13.4/DK8) [3] = experiment: Growth yield in limiting glucose; type: cell-based, E. coli; details: 3–5 mM glucose, wild type in absence of peptides = 100%, means of four to six experiments
How it was run: as §1

βD386R [4] = experiment: Growth on succinate plates; type: cell-based, E. coli; details: 3 days, estimated by eye, means of four to six experiments
How it was run: (§2)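 E. coli DK8 carrying plasmid-borne ATP synthase genes (wild-type pBWU13.4; mutants made by site-directed mutagenesis and sequence-verified) were grown on plates with succinate as the non-fermentable carbon source, with or without test peptide. Growth was scored by eye after 3 days on a scale from ++++ (normal/heavy) to − (none). Values are means of four to six experiments.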

[5] = system: membrane bound F1Fo ATP synthase mutants βD380A/Q/R or βD386A/Q/R; experiment: Inhibition of ATPase activity, single mutants as a group; type: biochemical, Escherichia coli; details: for inhibition of ATPase, single mutants (in words): single mutations with replacement of Asp to Ala, Gln, or Arg
How it was run: (§3)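 Wild-type or mutant membrane-bound F1Fo was prepared by French press, washed, and taken up in 50 mM TrisSO4 pH 8.0, 2.5 mM MgSO4. It was preincubated with a range of test peptide concentrations for 60 min at room temperature, then assayed with 10 mM NaATP, 4 mM MgCl2, 50 mM TrisSO4 pH 8.5 for 5–10 min using 20–30 µg protein. Reactions were stopped with SDS (3.3% final) and Pi read at OD700 (Taussky–Shorr). Activity is relative to wild type without peptide, from duplicate tubes and two or more membrane preparations.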

βD380Q [6] = experiment: Growth yield in limiting glucose; type: cell-based, E. coli; details: 3–5 mM glucose, wild type in absence of peptides = 100%, means of four to six experiments
How it was run: as §1

Null (pUC118/DK8) = experiment: Growth yield in limiting glucose; type: cell-based, E. coli; details: 3–5 mM glucose, wild type in absence of peptides = 100%, means of four to six experiments
βD380Q/βD386Q [7] = experiment: Growth on succinate plates; type: cell-based, E. coli; details: 3 days, estimated by eye, means of four to six experiments
How it was run: as §2

Wild-type (pBWU13.4/DK8) [8] = experiment: Growth on succinate plates; type: cell-based, E. coli; details: 3 days, estimated by eye, means of four to six experiments
How it was run: as §2

βD380Q/βD386Q [9] = experiment: Growth yield in limiting glucose; type: cell-based, E. coli; details: 3–5 mM glucose, wild type in absence of peptides = 100%, means of four to six experiments
How it was run: as §1

mutant E. coli cells = experiment: Growth in presence of peptides, mutants; type: cell-based; details: succinate plates and limiting glucose
βD386Q [10] = experiment: Growth on succinate plates; type: cell-based, E. coli; details: 3 days, estimated by eye, means of four to six experiments
How it was run: as §2

βY331W [11] = experiment: Growth yield in limiting glucose; type: cell-based, E. coli; details: 3–5 mM glucose, wild type in absence of peptides = 100%, means of four to six experiments
How it was run: as §1

βD380A [12] = experiment: Growth yield in limiting glucose; type: cell-based, E. coli; details: 3–5 mM glucose, wild type in absence of peptides = 100%, means of four to six experiments
How it was run: as §1

βD386A [13] = experiment: Growth yield in limiting glucose; type: cell-based, E. coli; details: 3–5 mM glucose, wild type in absence of peptides = 100%, means of four to six experiments
How it was run: as §1

βD386A [14] = experiment: Growth on succinate plates; type: cell-based, E. coli; details: 3 days, estimated by eye, means of four to six experiments
How it was run: as §2

[15] = system: membrane bound F1Fo ATP synthase mutant βD386R; experiment: Inhibition of ATPase activity, βD386R; type: biochemical, Escherichia coli; details: at maximal inhibition, preincubated 60 min at room temperature, pH 8.0
How it was run: as §3

[16] = system: membrane bound F1Fo ATP synthase mutant βD380R; experiment: Inhibition of ATPase activity, βD380R; type: biochemical, Escherichia coli; details: at maximal inhibition, preincubated 60 min at room temperature, pH 8.0
How it was run: as §3

βD380R [17] = experiment: Growth yield in limiting glucose; type: cell-based, E. coli; details: 3–5 mM glucose, wild type in absence of peptides = 100%, means of four to six experiments
How it was run: as §1

[18] = system: membrane bound F1Fo ATP synthase double mutants βD380A/βD386A, βD380Q/βD386Q, or βD380R/βD386R; experiment: Inhibition of ATPase activity, double mutants as a group; type: biochemical, Escherichia coli
How it was run: as §3

wild type E. coli cells = experiment: Growth in presence of peptides, wild-type; type: cell-based; details: succinate plates and limiting glucose
How it was run: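 Wild-type DK8/pBWU13.4 was grown with test peptide on succinate plates, scored by eye after 3 days, and in limiting glucose (3–5 mM). Glucose growth yield is expressed relative to wild type without peptide, set as 100%. Values are means of four to six experiments.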

βY331W [19] = experiment: Growth on succinate plates; type: cell-based, E. coli; details: 3 days, estimated by eye, means of four to six experiments
How it was run: as §2

βD380A [20] = experiment: Growth on succinate plates; type: cell-based, E. coli; details: 3 days, estimated by eye, means of four to six experiments
How it was run: as §2

βD380R [21] = experiment: Growth on succinate plates; type: cell-based, E. coli; details: 3 days, estimated by eye, means of four to six experiments
How it was run: as §2

βD386Q [22] = experiment: Growth yield in limiting glucose; type: cell-based, E. coli; details: 3–5 mM glucose, wild type in absence of peptides = 100%, means of four to six experiments
How it was run: as §1

βD380A/βD386A [23] = experiment: Growth on succinate plates; type: cell-based, E. coli; details: 3 days, estimated by eye, means of four to six experiments
How it was run: as §2

βD380Q [24] = experiment: Growth on succinate plates; type: cell-based, E. coli; details: 3 days, estimated by eye, means of four to six experiments
How it was run: as §2

βD380R/βD386R [25] = experiment: Growth on succinate plates; type: cell-based, E. coli; details: 3 days, estimated by eye, means of four to six experiments
How it was run: as §2

βD380R/βD386R [26] = experiment: Growth yield in limiting glucose; type: cell-based, E. coli; details: 3–5 mM glucose, wild type in absence of peptides = 100%, means of four to six experiments
How it was run: as §1

ATP synthase = details: cited from earlier work

For melittin-amide, the “Growth yield in limiting glucose” value (βD380A/βD386A [1]) was 75%, the “Growth yield in limiting glucose” value (βD386R [2]) was 70% and the “Growth yield in limiting glucose” value (Wild-type (pBWU13.4/DK8) [3]) was 20%. For the same molecule, the “Growth on succinate plates” value (βD386R [4]) was “+++/+++”, the “refractoriness of mutants to peptide induced inhibition (in words)” value ([5]; all of the mutations used in this study (single and double)) was “refractory” and the “inhibition of ATPase, single mutants (in words)” value [5] was “decreased inhibition”. The “inhibition of ATPase, single mutants (in words)” value ([5]; listed as c-terminal amide bound melittin) was “only partial inhibition”, the “Growth yield in limiting glucose” value (βD380Q [6]) was 90% and the “Growth yield in limiting glucose” value (Null (pUC118/DK8)) was 43%. For the same molecule, the “Growth on succinate plates” value (βD380Q/βD386Q [7]) was “+++/+++”, the “Growth on succinate plates” value (Wild-type (pBWU13.4/DK8) [8]) was “±/±” and the “Growth yield in limiting glucose” value (βD380Q/βD386Q [9]) was 72%. The “growth of mutant cells in presence of peptide (in words)” value (mutant E. coli cells) was “not much affected”, the “Growth on succinate plates” value (βD386Q [10]) was “+++/+++” and the “Growth yield in limiting glucose” value (βY331W [11]) was 22%. For the same molecule, the “Growth yield in limiting glucose” value (βD380A [12]) was 89%, the “Growth yield in limiting glucose” value (βD386A [13]) was 79% and the “Growth on succinate plates” value (βD386A [14]) was “+++/+++”. The “prevention of inhibition (residual activity)” value [15] was 80%, the “residual ATPase activity” value [16] was 80% and the “Growth yield in limiting glucose” value (βD380R [17]) was 82%. For the same molecule, the “inhibition of ATPase, double mutants (in words)” value [18] was “very little or no inhibition”, the “growth of wild-type cells in presence of peptide (in words)” value (wild type E. coli cells) was “abrogated growth” and the “Growth on succinate plates” value (βY331W [19]) was “±/±”. For the same molecule, the “Growth on succinate plates” value (βD380A [20]) was “+++/+++”, the “Growth on succinate plates” value (βD380R [21]) was “+++/+++” and the “Growth yield in limiting glucose” value (βD386Q [22]) was 74%. The “Growth on succinate plates” value (βD380A/βD386A [23]) was “+++/+++”, the “Growth on succinate plates” value (βD380Q [24]) was “+++/+++” and the “Growth on succinate plates” value (βD380R/βD386R [25]) was “++/++”. For the same molecule, the “Growth yield in limiting glucose” value (βD380R/βD386R [26]) was 66%.

For [Cl][Sc]([Cl])[Cl] [ScCl3], the “maximal inhibition of mutant or wild-type ATP synthase (in words)” value (shortened to “maximal inhibition”) (ATP synthase) is listed as “partially or incompletely inhibited”.

For [N-]=[N+]=[N-].[Na+] [NaN3], the “maximal inhibition” value (ATP synthase) is given as “partially or incompletely inhibited”.

For O=[N+]([O-])c1ccc(Cl)c2nonc12 [NBD-Cl], the “maximal inhibition” value (ATP synthase) is listed as “partially or incompletely inhibited”.

For melittin, the “ATPase inhibitory activity (in words)” value (ATP synthase) is listed as “strongly inhibited”.

For [Cl][Al]([Cl])[Cl] [AlCl3], the “maximal inhibition” value (ATP synthase) is given as “partially or incompletely inhibited”.

From paper PMC4607043 (International journal of biological macromolecules, 2015)
